Data set [1] concerns the target T1, ATP-dependent translocase ABCB1 (Homo sapiens, UniProt P08183). The data set is described as follows: Stimulation of P-gp in human multidrug resistant NCI-H460/R cells assessed as fluorescence activity ratio at 10 uM for 30 mins by Rho123 accumulation assay relative to control. The settings on record: nci-h460, 0.5 h.
Data set [2] addresses T1, ATP-dependent translocase ABCB1. The data set is described as follows: Stimulation of P-gp in human multi-drug resistant NCI-H460/R cells assessed as decrease in Rho123 accumulation by measuring mean fluorescence intensity at 5 uM incubated for 30 mins in presence of rhodamine 123 by flow cytometry. The conditions noted are these: nci-h460, 0.5 h. A digest of the protocol: (§1)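 NCI-H460/R (P-gp-overexpressing NSCLC) cells exposed to the test agent together with Rho123 for 30 min; mean fluorescence intensity (MFI) read. Untreated NCI-H460/R serve as MDR control and parental NCI-H460 as sensitive control. FAR = MFI treated/MFI MDR control; SI = MFI treated × 100/MFI sensitive control; mean ± SE. Tariquidar is the P-gp inhibition positive control.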

The target is the same in data set [3]. The data set is described as follows: Stimulation of P-gp in human multidrug resistant NCI-H460/R cells assessed as fluorescence activity ratio at 5 uM for 72 mins by Rho123 accumulation assay relative to control. The conditions noted are these: nci-h460, 1.2 h.
The test system of the next data set is MRC5. Kind of data set: Cytotoxicity against human MRC-5 cells assessed as reduction in cell viability measured after 72 hrs by MTT assay. In kind it is cell-based. The conditions noted are these: MRC5, 72 h. In a few lines: (§2)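 MTT read-out of metabolic activity (viability) in sensitive NSCLC NCI-H460, its P-gp-overexpressing MDR subline NCI-H460/R and normal embryonic lung fibroblasts MRC-5. Isolated diterpenes were tested at 2, 5, 10, 20 and 50 μM and acetone extract at 2, 5, 10, 20 and 50 μg/mL. IC50 was reported in μM for compounds and μg/mL for extract.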

Data set [4] can be described thus: Selectivity index, ratio of mean fluorescence intensity for stimulation of P-gp in human multidrug resistant NCI-H460/R cells to mean fluorescence intensity for stimulation of P-gp in human NCI-H460 cells assessed as decrease in Rho123 accumulation at 5 uM for 30 mins. Format: functional. The conditions noted are these: 0.5 h.
Data set [5] has as its target T1, ATP-dependent translocase ABCB1. The data set is described as follows: Stimulation of P-gp in human multidrug resistant NCI-H460/R cells assessed as decrease in Rho123 accumulation by measuring mean fluorescence intensity at 5 uM incubated for 72 hrs followed by rhodamine 123 measured after 30 mins by flow cytometry. The conditions noted are these: nci-h460, 72.5 h. A digest of the protocol:
(§3)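 NCI-H460/R cells treated with the test agent for 72 h, then loaded with Rho123 for 30 min; intracellular mean fluorescence intensity (MFI) measured. References are untreated NCI-H460/R (MDR control) and parental NCI-H460 (sensitive control). FAR = MFI treated/MFI MDR control; SI = MFI treated × 100/MFI sensitive control; mean ± SE. Tariquidar is the P-gp inhibitor comparator.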

Data set [6] has the same target. Kind of data set: Stimulation of P-gp in human multidrug resistant NCI-H460/R cells assessed as fluorescence activity ratio at 10 uM for 72 mins by Rho123 accumulation assay relative to control. The settings on record: nci-h460, 1.2 h.
Data set [7] deals with NCI-H460. The data set is described as follows: Anticancer activity against human NCI-H460 cells assessed as reduction in cell viability measured after 72 hrs by MTT assay. Format: functional, cell-based. The conditions noted are these: NCI-H460, 72 h. In a few lines:
as §2

Data set [8] deals with T1, ATP-dependent translocase ABCB1. The data set is described as follows: Stimulation of P-gp in human multi drug resistant NCI-H460/R cells assessed as decrease in Rho123 accumulation by measuring mean fluorescence intensity at 10 uM incubated for 30 mins in presence of rhodamine 123by flow cytometry. The conditions noted are these: nci-h460, 0.5 h. In a few lines: as §1

The target is the same in data set [9]. The data set is described as follows: Stimulation of P-gp in human multidrug resistant NCI-H460/R cells assessed as fluorescence activity ratio at 5 uM for 30 mins by Rho123 accumulation assay relative to control. The settings on record: nci-h460, 0.5 h.
Data set [10] can be described thus: Selectivity index, ratio of IC50 for cytotoxicity against human MRC-5 cells to of IC50 for anticancer activity against human NCI-H460 cells. Format: toxicity, cell-based. The conditions noted are these: for selectivity ratio: MRC-5 cells versus NCI-H460 cells, read-out: Ratio IC50. A digest of the protocol: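 Selectivity index is the MRC-5 IC50 divided by the NCI-H460 IC50. Both come from MTT viability assays over 2–50 μM (compounds) or 2–50 μg/mL (extract).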

Data set [11] is described as follows: Selectivity index, ratio of mean fluorescence intensity for stimulation of P-gp in human multidrug resistant NCI-H460/R cells to mean fluorescence intensity for stimulation of P-gp in human NCI-H460 cells assessed as decrease in Rho123 accumulation at 10 uM for 72 mins. Format: functional. The settings on record: 1.2 h.
Data set [12] has as its system NCI-H460. Kind of data set: Anticancer activity against human multi-drug resistant NCI-H460/R cells assessed as reduction in cell viability measured after 72 hrs by MTT assay. The conditions noted are these: NCI-H460, 72 h. Format: functional, cell-based. In a few lines:
as §2

In data set [13] the target is T1, ATP-dependent translocase ABCB1. Kind of data set: Stimulation of P-gp in human multidrug resistant NCI-H460/R cells assessed as decrease in Rho123 accumulation by measuring mean fluorescence intensity at 10 uM incubated for 72 hrs followed by rhodamine 123 measured after 30 mins by flow cytometry. The conditions noted are these: nci-h460, 72.5 h. A digest of the protocol:
as §3

The nature of data set [14]: Selectivity index, ratio of mean fluorescence intensity for stimulation of P-gp in human multidrug resistant NCI-H460/R cells to mean fluorescence intensity for stimulation of P-gp in human NCI-H460 cells assessed as decrease in Rho123 accumulation at 10 uM for 30 mins. The conditions noted are these: 0.5 h. Format: functional.
The nature of data set [15]: Selectivity index, ratio of mean fluorescence intensity for stimulation of P-gp in human multidrug resistant NCI-H460/R cells to mean fluorescence intensity for stimulation of P-gp in human NCI-H460 cells assessed as decrease in Rho123 accumulation at 5 uM for 72 mins. Format: functional. The conditions noted are these: 1.2 h.
A short description of data set [16]: Selectivity index, ratio of mean fluorescence intensity for stimulation of P-gp in human multidrug resistant NCI-H460/R cells to mean fluorescence intensity for stimulation of P-gp in human NCI-H460 cells assessed as decrease in Rho123 accumulation at 0.05 uM for […]. Format: functional.
Data set [17] deals with T1, ATP-dependent translocase ABCB1. The data set is described as follows: Stimulation of P-gp in human multidrug resistant NCI-H460/R cells assessed as fluorescence activity ratio at 50 uM for 30 mins by Rho123 accumulation assay relative to control. The conditions noted are these: nci-h460, 0.5 h. A digest of the protocol:
(§4)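 Rho123 and test agent given together to NCI-H460/R cells for 30 min, then mean fluorescence intensity (MFI) read. FAR = MFI of treated MDR cells / MFI of untreated MDR cells. SI = (MFI of treated MDR cells × 100) / MFI of untreated sensitive NCI-H460 cells. Tariquidar was the P-gp inhibition control. Mean ± SE.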

Data set [18] can be described thus: Selectivity index, ratio of mean fluorescence intensity for stimulation of P-gp in human multidrug resistant NCI-H460/R cells to mean fluorescence intensity for stimulation of P-gp in human NCI-H460 cells assessed as decrease in Rho123 accumulation at 50 uM for 30 mins. The conditions noted are these: 0.5 h. In kind it is functional. In a few lines:
as §4

Data set [19] has as its target T1, ATP-dependent translocase ABCB1. Kind of data set: Stimulation of P-gp in human multidrug resistant NCI-H460/R cells assessed as fluorescence activity ratio at 0.05 uM […] by Rho123 accumulation assay relative to control. The settings on record: nci-h460, 1.2 h.
For data set [20] the target is unchanged. The data set is described as follows: Stimulation of P-gp in human multi-drug resistant NCI-H460/R cells assessed as decrease in Rho123 accumulation by measuring mean fluorescence intensity at 50 uM incubated for 30 mins in presence of rhodamine 123 by flow cytometry. The conditions noted are these: nci-h460, 0.5 h. In a few lines:
as §1

The target is the same in data set [21]. The data set is described as follows: Stimulation of P-gp in human multidrug resistant NCI-H460/R cells assessed as decrease in Rho123 accumulation by measuring mean fluorescence intensity at 0.05 uM incubated for 72 hour followed by rhodamine 123 measured after 30 mins by flow cytometry. The conditions noted are these: nci-h460, 72 h. In a few lines: as §3

SMILES strings stand for the structures. Where only a bound is given, the exact number is not on record here.

T1 sequence (P08183 whole entry): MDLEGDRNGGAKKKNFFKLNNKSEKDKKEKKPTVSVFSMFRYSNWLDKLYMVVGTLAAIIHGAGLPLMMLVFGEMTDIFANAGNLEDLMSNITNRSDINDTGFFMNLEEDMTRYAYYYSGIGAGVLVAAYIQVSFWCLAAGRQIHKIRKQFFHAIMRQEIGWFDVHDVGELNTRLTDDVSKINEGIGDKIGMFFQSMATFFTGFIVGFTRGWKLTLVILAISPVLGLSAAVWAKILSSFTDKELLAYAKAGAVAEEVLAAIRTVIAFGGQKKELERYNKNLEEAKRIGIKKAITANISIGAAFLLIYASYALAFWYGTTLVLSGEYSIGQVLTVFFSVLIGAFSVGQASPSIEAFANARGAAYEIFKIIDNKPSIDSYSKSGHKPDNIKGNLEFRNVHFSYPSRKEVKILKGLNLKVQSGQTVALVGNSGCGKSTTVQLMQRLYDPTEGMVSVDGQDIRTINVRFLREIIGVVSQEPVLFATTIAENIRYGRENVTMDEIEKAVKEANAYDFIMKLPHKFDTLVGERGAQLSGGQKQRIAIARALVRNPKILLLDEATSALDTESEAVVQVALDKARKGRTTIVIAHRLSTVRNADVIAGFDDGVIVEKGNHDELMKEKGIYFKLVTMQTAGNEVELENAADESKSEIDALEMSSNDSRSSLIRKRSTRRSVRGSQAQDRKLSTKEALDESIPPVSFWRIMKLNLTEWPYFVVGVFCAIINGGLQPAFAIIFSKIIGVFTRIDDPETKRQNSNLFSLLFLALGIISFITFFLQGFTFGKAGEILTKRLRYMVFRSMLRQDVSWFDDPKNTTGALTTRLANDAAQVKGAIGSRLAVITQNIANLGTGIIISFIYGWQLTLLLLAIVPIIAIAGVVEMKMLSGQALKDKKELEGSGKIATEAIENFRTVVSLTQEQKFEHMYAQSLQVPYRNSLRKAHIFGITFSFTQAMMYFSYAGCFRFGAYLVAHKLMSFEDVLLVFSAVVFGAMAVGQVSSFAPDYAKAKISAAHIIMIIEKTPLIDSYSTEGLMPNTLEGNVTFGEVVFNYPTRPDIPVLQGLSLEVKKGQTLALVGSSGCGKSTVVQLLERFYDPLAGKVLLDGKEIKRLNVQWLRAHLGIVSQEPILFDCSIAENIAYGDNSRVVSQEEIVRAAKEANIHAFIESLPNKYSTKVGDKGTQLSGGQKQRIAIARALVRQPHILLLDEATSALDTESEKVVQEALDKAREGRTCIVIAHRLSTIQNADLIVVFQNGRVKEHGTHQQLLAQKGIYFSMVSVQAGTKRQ

With `CC(C)c1c(O)c(O)c2c(c1O)C(=O)C(O)=C1C(C)(C)CCC[C@@]12C`, the Ratio in [1] was 0.49; in [3] it was 0.21; in data set [6] it was 0.14; in [9] it was 2.45. Besides, the Flu intensity was 1258.8 in [2], 173.5 in [5], 253 in data set [8] and 109.7 in data set [13]. For the same compound, the IC50 with MRC5 came out at 35.5 µM; in the data set on NCI-H460 [7] it was 14.1 µM; in the data set with NCI-H460 [12] it was 14.5 µM. Moreover, the “Selectivity Index” value in [4] amounted to 58.52; in data set [11] it was 4.43; in [14], 11.76; in data set [15], 7. Besides, the selectivity ratio in [10] was 2.5.

In the case of `CC(C)C1=C(O)C(=O)C2=C(C(=O)C(O)=C3C(C)(C)CCC[C@]23C)C1=O`, the Ratio in data set [1] is listed as 1.93; in [3], 0.34; in [6] it was 0.3; in data set [9] it was 1.3. Besides, the Flu intensity in data set [2] is reported as 669.6; in data set [5], 277.3; in data set [8], 991.3; in data set [13], 242. Also, the IC50 in the data set with MRC5 worked out at 44.1 µM; in the data set on NCI-H460 [7], 23 µM; in the data set with NCI-H460 [12] it was 20.4 µM. Also, the “Selectivity Index” value is 31.13 in data set [4], 9.76 in [11], 46.09 in data set [14] and 11.18 in [15]. In addition, in [10], the selectivity ratio amounted to 2.

For `CC(C)c1cc2c(c(O)c1O)[C@@]1(O)CCCC(C)(C)[C@@H]1C(=O)C2=O`, the Ratio in data set [1] is recorded as 1.12; in data set [3] it was 0.33; in data set [6], 0.31; in [9], 1.16. In addition, the Flu intensity in [2] was determined as 595.3; in [5], 265.9; in [8], 573; in data set [13], 254.5. Also, the half-inhibitory concentration (IC50) in the data set with MRC5, in the data set with NCI-H460 [7] and in the data set on NCI-H460 [12] was over 50 µM in each case. In addition, the “Selectivity Index” value in data set [4] stood at 27.68; in data set [11], 10.26; in data set [14], 26.64; in data set [15], 10.72. Further, the “Ratio IC50” value in data set [10] is “Not Active”.

`CC(C)C1=C(O)C(=O)[C@@]23O[C@@]2(C(=O)C(O)=C2C(C)(C)CCC[C@@]23C)C1=O`: the Ratio in [1] was found to be 1.3; in data set [3], 0.36; in [6], 0.34; in data set [9], 1.39. Further, the Flu intensity in data set [2] stood at 711.6; in data set [5], 289.7; in [8] it was 666.1; in data set [13], 276.6. In addition, the results for the IC50 in the data set with MRC5, in the data set with NCI-H460 [7] and with NCI-H460 [12] were 40.2 µM, 20.2 µM and 17.3 µM, respectively. Moreover, the “Selectivity Index” value is 33.08 in data set [4], 11.16 in data set [11], 30.97 in data set [14] and 11.68 in data set [15]. For the same compound, the selectivity ratio in data set [10] came out at 2.

On to `COc1cccc2c1C(=O)c1c(O)c3c(c(O)c1C2=O)C[C@@](O)(C(=O)CO)C[C@@H]3O[C@H]1C[C@H](N)[C@H](O)[C@H](C)O1` [DOXORUBICIN], for which the 50% inhibitory concentration (IC50) in the data set on NCI-H460 [12] is 1.62 µM.

For the compound `CC(=O)O[C@H]1C(=O)[C@@]2(C)[C@H]([C@H](OC(=O)c3ccccc3)[C@]3(O)C[C@H](OC(=O)[C@H](O)[C@@H](NC(=O)c4ccccc4)c4ccccc4)C(C)=C1C3(C)C)[C@]1(OC(C)=O)CO[C@@H]1C[C@@H]2O` [PACLITAXEL], the IC50 in the data set with MRC5 stood at 0.523 µM; in the data set with NCI-H460 [7], 0.0006 µM; in the data set with NCI-H460 [12], 0.117 µM. For the same compound, in data set [10], the selectivity ratio was determined as 872.

Consider `COc1cc2c(cc1OC)CN(CCc1ccc(NC(=O)c3cc(OC)c(OC)cc3NC(=O)c3cnc4ccccc4c3)cc1)CC2` [TARIQUIDAR], for which the “Selectivity Index” value in data set [16] and in [18] was 121.16 each time. For the same compound, the Ratio in data set [17] and in [19] was 3.7 in each case. For the same compound, the Flu intensity in data set [20] and in data set [21] was 3004 each time.

The values are drawn from ChEMBL document CHEMBL5036376, “C20-nor-Abietane and Three Abietane Diterpenoids from Plectranthus mutabilis Leaves as P-Glycoprotein Modulators” (ACS Med Chem Lett, 2022).
